Among the data in ChEMBL document CHEMBL4196166 (J Med Chem, 2018) are Activity and inhibition values, retold here.

The inhibition is the relative decrease from the control value, in per cent.

Active and inactive are the calls of the source. The rule behind the calls is not given here.

One data set relates to Homo sapiens. As to the kind of experiment: Antimetastatic activity against human PSC xenografted in BALB/c nu/nu mouse co-implanted with human AsPC1 cells assessed as reduction in metastasis lesions in liver at 75 mg/kg, po administered twice per week via gavage measured after 28 days post first dose by microscopic analysis. Type of data set: functional, organism-based. A digest of the protocol:
(§1)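 Female athymic BALB/c nu/nu mice, 6–8 weeks old. 1×10^6 AsPC-1 and 1×10^6 human pancreatic stellate cells in 50 µL PBS injected into the pancreatic tail. Treatment randomized on day 7 (n = 4/group) for 4 weeks: 10 mg/kg/day ip in 50 mM sodium acetate pH 5.5/10% DMSO/1% Kolliphor HS-15, or gemcitabine 75 mg/kg by oral gavage twice weekly, or vehicle. At kill, liver scored for visible macrometastases, fixed in formalin, and 4 µm sections stained with H&E. Chi-square test.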

Another data set has as its system ASPC1. Put plainly: Antimetastatic activity against human AsPC1 cells xenografted in BALB/c nu/nu mouse co-implanted with human PSC assessed as reduction in metastasis lesions in liver at 75 mg/kg, po administered twice per week via gavage measured after 28 days post first dose by microscopic analysis. Type of data set: functional, organism-based. An outline of the steps: as §1
(In xenograft studies the graft and the host belong to different species.)

For data set [1], the target named is ENaC alpha subunit (epithelial sodium channel subunit alpha) (Homo sapiens, UniProt P37088). Put plainly: Inhibition of S-3969-stimulated recombinant human ENaC alpha subunit expressed in HEK293 cells at 10 uM preincubated for 5 mins followed by S-3969 stimulation by FLIPR assay. The class given is cell-based. The conditions noted are these: HEK293 cells expressing recombinant human ENaC alpha subunit. A digest of the protocol: (§2)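 HEK-293 cells transfected with human ENaC α, β and γ cDNA together, plated at 20 000 cells/well, incubated overnight at 37 °C. Loaded with membrane-potential red dye for 30 min at 37 °C. Compound preincubated 5 min in HEPES-buffered salt solution (pH 7.4, 0.3% DMSO), then stimulated with 1 µM S-3969, read on FLIPR. Signal normalized to agonist alone (100%) and agonist plus 30 µM benzamil (0%). n = 4 wells.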
ENaC alpha subunit (epithelial sodium channel subunit alpha), sequence (P37088 whole entry): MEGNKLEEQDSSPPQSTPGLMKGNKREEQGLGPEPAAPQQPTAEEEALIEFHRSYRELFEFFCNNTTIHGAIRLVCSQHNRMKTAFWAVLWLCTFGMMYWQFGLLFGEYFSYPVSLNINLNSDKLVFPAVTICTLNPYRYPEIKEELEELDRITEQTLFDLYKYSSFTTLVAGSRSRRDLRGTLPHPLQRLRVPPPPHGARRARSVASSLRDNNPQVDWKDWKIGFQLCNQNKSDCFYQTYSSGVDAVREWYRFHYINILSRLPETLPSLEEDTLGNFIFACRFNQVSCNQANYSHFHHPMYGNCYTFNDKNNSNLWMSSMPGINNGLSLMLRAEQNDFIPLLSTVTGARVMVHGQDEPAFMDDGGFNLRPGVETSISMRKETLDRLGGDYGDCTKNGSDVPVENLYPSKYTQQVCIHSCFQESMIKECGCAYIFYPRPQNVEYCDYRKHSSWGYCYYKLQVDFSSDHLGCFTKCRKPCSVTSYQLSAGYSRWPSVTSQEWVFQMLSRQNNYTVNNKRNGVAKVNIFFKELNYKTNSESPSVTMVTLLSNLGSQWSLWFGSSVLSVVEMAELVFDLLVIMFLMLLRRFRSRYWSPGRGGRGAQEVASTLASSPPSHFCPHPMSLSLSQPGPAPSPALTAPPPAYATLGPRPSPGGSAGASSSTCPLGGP

The subject of another data set is HT-1080. As to the kind of experiment: Antimetastatic activity against luciferase-tagged human HT1080 cells xenografted in NOD.Cg-Prkdc<scid>-IL2rg<tm1Wjl>SzJAusb mouse assessed as inhibition of late-stage lung metastasis at 7.5 mg/kg/day, ip administered from day -1 to day 20 measured day 21.
Data set [2] deals with ENaC gamma subunit (epithelial sodium channel subunit gamma) (Homo sapiens, UniProt P51170). As to the kind of experiment: Inhibition of S-3969-stimulated recombinant human ENaC gamma subunit expressed in HEK293 cells at 10 uM preincubated for 5 mins followed by S-3969 stimulation by FLIPR assay. The class given is cell-based. The conditions noted are these: HEK293 cells expressing recombinant human ENaC gamma subunit. A digest of the protocol: as §2
ENaC gamma subunit (epithelial sodium channel subunit gamma), sequence (P51170 whole entry): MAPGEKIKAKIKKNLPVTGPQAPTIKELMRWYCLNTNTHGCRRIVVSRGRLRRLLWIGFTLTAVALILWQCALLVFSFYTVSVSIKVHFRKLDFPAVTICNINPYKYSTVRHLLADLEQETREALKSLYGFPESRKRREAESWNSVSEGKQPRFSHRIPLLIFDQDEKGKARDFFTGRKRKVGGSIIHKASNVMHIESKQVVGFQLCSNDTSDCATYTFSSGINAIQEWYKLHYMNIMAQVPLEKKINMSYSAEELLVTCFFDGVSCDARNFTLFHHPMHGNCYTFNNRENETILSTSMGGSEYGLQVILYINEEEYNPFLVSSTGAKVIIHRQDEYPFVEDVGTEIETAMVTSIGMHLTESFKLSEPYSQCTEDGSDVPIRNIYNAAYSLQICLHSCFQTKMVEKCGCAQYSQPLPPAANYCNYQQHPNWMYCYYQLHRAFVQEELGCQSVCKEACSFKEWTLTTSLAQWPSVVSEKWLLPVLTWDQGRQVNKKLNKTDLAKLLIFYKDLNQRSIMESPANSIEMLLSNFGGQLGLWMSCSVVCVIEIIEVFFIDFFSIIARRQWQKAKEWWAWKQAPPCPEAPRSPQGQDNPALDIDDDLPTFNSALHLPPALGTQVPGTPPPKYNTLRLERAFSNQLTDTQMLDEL

The target in data set [3] is ENaC beta subunit (epithelial sodium channel subunit beta) (Homo sapiens, UniProt P51168). As to the kind of experiment: Inhibition of S-3969-stimulated recombinant human ENaC beta subunit expressed in HEK293 cells at 10 uM preincubated for 5 mins followed by S-3969 stimulation by FLIPR assay. The class given is cell-based. The conditions noted are these: HEK293 cells expressing recombinant human ENaC beta subunit. An outline of the steps:
as §2

ENaC beta subunit (epithelial sodium channel subunit beta), sequence (P51168 whole entry): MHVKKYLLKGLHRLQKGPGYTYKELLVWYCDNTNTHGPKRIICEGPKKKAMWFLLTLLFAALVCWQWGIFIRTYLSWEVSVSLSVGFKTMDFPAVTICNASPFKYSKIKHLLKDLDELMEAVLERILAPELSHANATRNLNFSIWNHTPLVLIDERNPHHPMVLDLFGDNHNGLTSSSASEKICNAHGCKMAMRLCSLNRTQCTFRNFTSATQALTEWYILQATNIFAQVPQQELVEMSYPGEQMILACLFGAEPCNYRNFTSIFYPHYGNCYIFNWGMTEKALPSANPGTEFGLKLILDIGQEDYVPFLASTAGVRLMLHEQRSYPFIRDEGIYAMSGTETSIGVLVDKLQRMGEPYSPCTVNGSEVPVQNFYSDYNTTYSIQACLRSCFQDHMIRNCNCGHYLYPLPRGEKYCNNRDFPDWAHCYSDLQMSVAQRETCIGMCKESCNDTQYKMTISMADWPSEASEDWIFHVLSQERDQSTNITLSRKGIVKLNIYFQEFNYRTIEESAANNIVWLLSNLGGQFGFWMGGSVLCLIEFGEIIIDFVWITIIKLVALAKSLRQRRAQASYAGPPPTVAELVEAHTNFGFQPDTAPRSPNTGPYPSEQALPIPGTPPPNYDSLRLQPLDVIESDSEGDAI

In the case of `Nc1ccn([C@@H]2O[C@H](CO)[C@@H](O)C2(F)F)c(=O)n1`, the result in the data set on Homo sapiens and in the data set on ASPC1 was Active.
As to `N=C(N)NC(=O)c1nc(Cl)c(N)nc1N` [AMILORIDE], the inhibition at 5 min, 10 µM in data set [1], in data set [2] and in data set [3] was 68% in each case. Further, the inhibition entry in the data set on HT-1080 is “inactive”.
